ChEMBL document CHEMBL1649102, “Stereochemical survey of digitoxin monosaccharides: new anticancer analogues with enhanced apoptotic activity and growth inhibitory effect on human non-small cell lung cancer cell” (ACS Med Chem Lett, 2011)
The source made the active and inactive calls. No cut-off for these calls is given here.

Assays:
NCI-H460 [1] = assay: Induction of apoptosis human NCI-H460 cells assessed as cellular degradation at 50 nM after 12 hrs by Hoechst-33342 staining; assay type: functional
In short: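 NCI-H460 seeded 50,000 cells/well for 12 h, then exposed 12 h in serum-free medium (DMSO <0.1%). Stained 30 min at 37°C with 10 µg/ml Hoechst 33342 plus 20 µg/ml propidium iodide. Condensed or fragmented nuclei scored by fluorescence microscopy; apoptotic index = apoptotic/total nuclei ×100. 2 replicate wells, ≥3 runs (N = 6).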

OVCAR-8 = assay: Growth inhibition of human OVCAR8 cells; assay type: functional
In short: (§1)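 NCI-60 cell lines grown in RPMI 1640 with 5% FBS and 2 mM L-glutamine, plated at 5,000–40,000 cells/well and preincubated 24 h. Time-zero plates were TCA-fixed. Drug was given at five concentrations (10-fold or ½-log dilutions from DMSO stock) for 48 h at 37°C. Cells were TCA-fixed, stained with SRB, and read at 515 nm. GI50 is where [(Ti−Tz)/(C−Tz)]×100 = 50.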

A498 = assay: Growth inhibition of human A498 cells; assay type: functional; in short: as §1
NCI-H460 [2] = assay: Cytotoxicity against human NCI-H460 cells assessed as cell death at 50 nM after 12 hrs by Hoechst-33342 staining and propidium iodide staining; assay type: functional, cell-based; conditions: NCI-H460, 12 h
In short: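 NCI-H460 cells were seeded at 50,000 cells/well for 12 h, then exposed 12 h in serum-free medium (DMSO <0.1%). Cells were stained with Hoechst 33342 (10 µg/ml) and propidium iodide (20 µg/ml) for 30 min at 37°C. Condensed or fragmented nuclei were scored by fluorescence microscopy, and apoptotic index = apoptotic/total nuclei ×100. Duplicate wells, ≥3 runs (N = 6).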

NCI-H460 [3] = assay: Growth inhibition of human NCI-H460 cells; assay type: functional; in short: as §1
MOLT-4 = assay: Growth inhibition of human MOLT4 cells; assay type: functional; in short: as §1
DU-145 = assay: Growth inhibition of human DU145 cells; assay type: functional; in short: as §1
ACHN = assay: Growth inhibition of human ACHN cells; assay type: functional; in short: as §1
HCT-116 = assay: Growth inhibition of human HCT116 cells; assay type: functional; in short: as §1
OVCAR-3 = assay: Growth inhibition of human OVCAR3 cells; assay type: functional; in short: as §1
RXF 393 = assay: Growth inhibition of human RXF393 cells; assay type: functional; in short: as §1
CAKI-1 = assay: Growth inhibition of human Caki1 cells; assay type: functional; in short: as §1
[4] = Growth inhibition of human NCI60 cells; assay type: functional; in short: as §1
786-0 = assay: Growth inhibition of human 786-0 cells; assay type: functional; in short: as §1
TK-10 = assay: Growth inhibition of human TK10 cells; assay type: functional
In short: (§2)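 NCI-60 panel SRB assay. Cells in RPMI 1640 with 5% FBS and 2 mM L-glutamine, plated at 5,000-40,000 cells/well and grown 24 h before dosing; time-zero plates TCA-fixed. Five concentrations (10-fold or ½ log dilutions, from DMSO stock) applied for 48 h at 37°C. TCA fixation (16% final for suspension cells), SRB stain, absorbance 515 nm; GI50 from net protein increase versus control.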

SN12C = assay: Growth inhibition of human SN12C cells; assay type: functional; in short: as §2
A549 = assay: Growth inhibition of human A549 cells; assay type: functional; in short: as §1
NCI-H460 [5] = assay: Growth inhibition of human NCI-H460 cells after 48 hrs by MTT assay; assay type: functional; conditions: NCI-H460, 48 h
In short: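 NCI-H460 cells in RPMI 1640 with 10% FBS were seeded at 10,000 cells/well for 12 h. Drug was diluted 1000× from DMSO into 1% FBS medium (DMSO <0.1%). Time-course runs used 50 nM; dose–response runs used 48 h exposure. Viability was read by MTT (4 h), with formazan dissolved in DMSO for 45 min and read at 562 nm. Triplicate wells, ≥3 runs (N = 9), two-way ANOVA.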

UO-31 = assay: Growth inhibition of human UO31 cells; assay type: functional; in short: as §2

Compound | Activity (NCI-H460 [1]) [%] | growth inhibition (GI) (OVCAR-8) | growth inhibition (GI) (A498) | IC50 (NCI-H460 [2]) [nM] | growth inhibition (GI) (NCI-H460 [3]) | growth inhibition (GI) (MOLT-4) | growth inhibition (GI) (DU-145) | growth inhibition (GI) (ACHN) | growth inhibition (GI) (HCT-116) | growth inhibition (GI) (OVCAR-3) | growth inhibition (GI) (RXF 393) | growth inhibition (GI) (CAKI-1) | GI50 [4] [nM] | growth inhibition (GI) (786-0) | growth inhibition (GI) (TK-10) | growth inhibition (GI) (SN12C) | growth inhibition (GI) (A549) | GI50 (NCI-H460 [5]) [nM] | growth inhibition (GI) (UO-31)
C[C@H]1O[C@@H](O[C@H]2CC[C@@]3(C)[C@H](CC[C@@H]4[C@@H]3CC[C@]3(C)[C@@H](C5=CC(=O)OC5)CC[C@]43O)C2)C[C@H](O)[C@@H]1O | 28.8 | Active | Active | 74.8 | Active | Active | Active | Active | Active | Active | Active | Active | 25 | Active | Active | Active | Active | 3.8 | Active
C[C@@H]1O[C@H](O[C@H]2CC[C@@]3(C)[C@H](CC[C@@H]4[C@@H]3CC[C@]3(C)[C@@H](C5=CC(=O)OC5)CC[C@]43O)C2)C[C@H](O)[C@H]1O | – | – | – | – | – | – | – | – | – | – | – | – | 1 | – | – | – | – | – | –
